Activity calls are given as the source filed them. No cut-off for these calls is given here.
Key:
[1] = Intrinsic clearance in rat microsomes; assay type: ADME, Microsome
[2] = Metabolic stability in rat assessed as half life; assay type: ADME, organism-based; conditions: in vivo
[3] = target: 3',5'-cyclic-AMP phosphodiesterase 4A (Homo sapiens, UniProt P27815); experiment: Inhibition of human PDE4A by IMAP fluorescence polarization technology
[4] = target: T1, Dual specificity calcium/calmodulin-dependent 3',5'-cyclic nucleotide phosphodiesterase 1B (Homo sapiens, UniProt Q01064)
[5] = target: Beta-2 adrenergic receptor (Homo sapiens) (UniProt P07550); experiment: Inhibition of beta2 adrenergic receptor expressed in HEK293 cells co-transfected with PKA fragments Reg-F[1] and cat-F[2]-fused renilla luciferase assessed as effect on receptor regulated PKA activation at 100 uM after 30 mins by protein-fragment complementation assay in presence of inverse agonist ICI-118551; assay type: functional, cell-based
In short: (§1)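 Stable β2AR-HEK293 cells grown in DMEM with 10% fetal bovine serum and transiently transfected with the Rluc PCA PKA reporter. Compounds added 48 h after transfection. Medium exchanged for PBS and bioluminescence read on a luminometer immediately after treatment.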

[6] = target: T2, High affinity 3',5'-cyclic-AMP phosphodiesterase 7A (Homo sapiens, UniProt Q13946); experiment: Inhibition of PDE7A
[7] = target: Beta-2 adrenergic receptor (Homo sapiens) (UniProt P07550); experiment: Inhibition of beta2 adrenergic receptor expressed in HEK293 cells co-transfected with PKA fragments Reg-F[1] and cat-F[2]-fused renilla luciferase assessed as effect on receptor regulated PKA activation at 100 uM after 30 mins by protein-fragment complementation assay; assay type: cell-based; in short: as §1
[8] = target: T3, Dual specificity calcium/calmodulin-dependent 3',5'-cyclic nucleotide phosphodiesterase 1C (Homo sapiens, UniProt Q14123); experiment: Inhibition of PDE1C
[9] = target: cAMP and cAMP-inhibited cGMP 3',5'-cyclic phosphodiesterase 10A (Homo sapiens, UniProt Q9Y233); experiment: Inhibition of PDE10A1
[10] = target: T4, 3',5'-cyclic-AMP phosphodiesterase 7B (Homo sapiens, UniProt Q9NP56); experiment: Inhibition of PDE7B
[11] = Inhibition of PDE4 expressed in HEK293 cells coexpressing G-protein coupled receptor and cyclic nucleotide gated ion channel by fluorescence assay; assay type: cell-based
In short: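 PDE4-expressing reporter cells plated at 1000 cells/well in DMEM with penicillin/streptomycin and 2%, 5%, 10% or 20% fetal calf serum, 12 hr at 37 °C, 5% CO₂. Membrane potential dye 1 hr at room temperature, then compound pin-transferred from DMSO serial dilutions (final DMSO under 0.5%). Tested in duplicate.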

[12] = target: T5, cGMP-inhibited 3',5'-cyclic phosphodiesterase 3A (Homo sapiens, UniProt Q14432)
[13] = target: cGMP-inhibited 3',5'-cyclic phosphodiesterase 3B (Homo sapiens, UniProt Q13370)
[14] = target: Dual specificity calcium/calmodulin-dependent 3',5'-cyclic nucleotide phosphodiesterase 1A (Homo sapiens) (UniProt P54750); experiment: Inhibition of PDE1A at 10 uM
[15] = target: T2, High affinity 3',5'-cyclic-AMP phosphodiesterase 7A; experiment: Inhibition of PDE7A at 10 uM
[16] = target: T3, Dual specificity calcium/calmodulin-dependent 3',5'-cyclic nucleotide phosphodiesterase 1C; experiment: Inhibition of PDE1C at 10 uM
[17] = target: cGMP-specific 3',5'-cyclic phosphodiesterase (Homo sapiens) (UniProt O76074); experiment: Inhibition of PDE5A1 at 10 uM
[18] = target: Beta-2 adrenergic receptor (Homo sapiens) (UniProt P07550); experiment: Inhibition of beta2 adrenergic receptor expressed in HEK293 cells co-transfected with PKA fragments Reg-F[1] and cat-F[2]-fused renilla luciferase assessed as effect on receptor regulated increase in cAMP accumulation at 10 uM after 30 mins by protein-fragment complementation assay; assay type: functional, cell-based; in short: as §1
[19] = target: Beta-2 adrenergic receptor (Homo sapiens) (UniProt P07550); experiment: Inhibition of beta2 adrenergic receptor expressed in HEK293 cells co-transfected with PKA fragments Reg-F[1] and cat-F[2]-fused renilla luciferase assessed as effect on receptor regulated increase in cAMP accumulation at 100 uM after 30 mins by protein-fragment complementation assay; assay type: functional, cell-based; in short: as §1
[20] = target: T4, 3',5'-cyclic-AMP phosphodiesterase 7B; experiment: Inhibition of PDE7B at 10 uM
[21] = Inhibition of PDE4A1A
[22] = target: T5, cGMP-inhibited 3',5'-cyclic phosphodiesterase 3A; experiment: Inhibition of PDE3A at 10 uM
[23] = target: cGMP-dependent 3',5'-cyclic phosphodiesterase (Homo sapiens) (UniProt O00408); experiment: Inhibition of PDE2A at 10 uM
[24] = target: T1, Dual specificity calcium/calmodulin-dependent 3',5'-cyclic nucleotide phosphodiesterase 1B; experiment: Inhibition of PDE1B at 10 uM
[25] = target: Beta-2 adrenergic receptor (Homo sapiens) (UniProt P07550); experiment: Inhibition of beta2 adrenergic receptor expressed in HEK293 cells co-transfected with PKA fragments Reg-F[1] and cat-F[2]-fused renilla luciferase assessed as dissociation of PKA fragments after 2 mins by real time kinetic study relative to inverse agonist ICI-118551; assay type: functional, cell-based
In short: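 Stable β2AR-HEK293 cells grown in DMEM with 10% fetal bovine serum and transiently transfected with plasmids carrying the Rluc PCA PKA reporter (FuGENE-6). Cells were treated with compounds 48 h after transfection. Immediately after treatment, the medium was exchanged for PBS and bioluminescence was read on a luminometer.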

Sequence of 3',5'-cyclic-AMP phosphodiesterase 4A (P27815 whole entry): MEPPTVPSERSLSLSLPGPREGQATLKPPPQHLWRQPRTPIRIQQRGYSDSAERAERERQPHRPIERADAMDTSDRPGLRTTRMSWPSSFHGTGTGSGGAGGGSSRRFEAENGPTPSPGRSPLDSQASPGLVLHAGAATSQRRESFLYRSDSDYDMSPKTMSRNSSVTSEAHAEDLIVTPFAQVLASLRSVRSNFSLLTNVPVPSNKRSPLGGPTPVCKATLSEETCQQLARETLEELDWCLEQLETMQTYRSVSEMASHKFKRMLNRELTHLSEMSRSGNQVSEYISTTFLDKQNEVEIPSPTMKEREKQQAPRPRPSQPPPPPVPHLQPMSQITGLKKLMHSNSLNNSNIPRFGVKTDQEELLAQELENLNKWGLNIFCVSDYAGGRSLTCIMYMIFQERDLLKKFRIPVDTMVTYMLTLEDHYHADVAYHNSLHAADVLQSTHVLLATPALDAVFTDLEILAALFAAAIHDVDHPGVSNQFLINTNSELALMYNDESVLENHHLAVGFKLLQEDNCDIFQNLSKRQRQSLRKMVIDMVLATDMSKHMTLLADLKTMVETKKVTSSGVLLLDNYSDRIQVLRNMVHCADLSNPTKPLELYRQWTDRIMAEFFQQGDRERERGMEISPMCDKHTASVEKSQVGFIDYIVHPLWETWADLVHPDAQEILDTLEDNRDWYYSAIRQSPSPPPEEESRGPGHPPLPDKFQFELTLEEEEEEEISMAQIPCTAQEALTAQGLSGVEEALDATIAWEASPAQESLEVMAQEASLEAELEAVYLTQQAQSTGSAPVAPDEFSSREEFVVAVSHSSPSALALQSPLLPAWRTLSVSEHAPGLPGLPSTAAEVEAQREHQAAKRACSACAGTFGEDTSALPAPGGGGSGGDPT
Sequence of Beta-2 adrenergic receptor (Homo sapiens) (P07550 whole entry, looked up, the tested form may be a part): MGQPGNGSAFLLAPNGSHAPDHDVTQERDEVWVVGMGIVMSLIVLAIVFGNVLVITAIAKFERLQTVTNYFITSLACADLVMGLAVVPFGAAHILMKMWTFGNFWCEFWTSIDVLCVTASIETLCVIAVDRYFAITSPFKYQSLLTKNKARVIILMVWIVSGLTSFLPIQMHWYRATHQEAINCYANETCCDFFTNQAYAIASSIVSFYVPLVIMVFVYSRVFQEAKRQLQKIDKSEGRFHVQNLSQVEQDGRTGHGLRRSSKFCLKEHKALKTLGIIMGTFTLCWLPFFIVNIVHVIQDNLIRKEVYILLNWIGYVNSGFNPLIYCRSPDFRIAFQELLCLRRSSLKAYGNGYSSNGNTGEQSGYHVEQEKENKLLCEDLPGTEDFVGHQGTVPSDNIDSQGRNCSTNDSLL
T2 sequence (Q13946 whole entry, the tested form may be a part): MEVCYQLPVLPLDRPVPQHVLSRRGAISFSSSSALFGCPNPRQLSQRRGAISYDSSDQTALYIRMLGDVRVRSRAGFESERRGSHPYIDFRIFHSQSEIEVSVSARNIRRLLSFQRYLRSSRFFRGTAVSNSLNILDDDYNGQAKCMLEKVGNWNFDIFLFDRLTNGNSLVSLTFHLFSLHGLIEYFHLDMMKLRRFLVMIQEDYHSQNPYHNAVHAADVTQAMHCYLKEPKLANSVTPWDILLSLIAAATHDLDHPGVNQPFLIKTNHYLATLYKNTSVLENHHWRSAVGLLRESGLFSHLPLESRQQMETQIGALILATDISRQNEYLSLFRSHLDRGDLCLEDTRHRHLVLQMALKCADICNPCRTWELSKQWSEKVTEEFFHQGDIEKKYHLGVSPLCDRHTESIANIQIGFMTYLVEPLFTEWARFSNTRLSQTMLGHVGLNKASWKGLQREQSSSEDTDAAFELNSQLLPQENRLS
T4 sequence (Q9NP56 whole entry): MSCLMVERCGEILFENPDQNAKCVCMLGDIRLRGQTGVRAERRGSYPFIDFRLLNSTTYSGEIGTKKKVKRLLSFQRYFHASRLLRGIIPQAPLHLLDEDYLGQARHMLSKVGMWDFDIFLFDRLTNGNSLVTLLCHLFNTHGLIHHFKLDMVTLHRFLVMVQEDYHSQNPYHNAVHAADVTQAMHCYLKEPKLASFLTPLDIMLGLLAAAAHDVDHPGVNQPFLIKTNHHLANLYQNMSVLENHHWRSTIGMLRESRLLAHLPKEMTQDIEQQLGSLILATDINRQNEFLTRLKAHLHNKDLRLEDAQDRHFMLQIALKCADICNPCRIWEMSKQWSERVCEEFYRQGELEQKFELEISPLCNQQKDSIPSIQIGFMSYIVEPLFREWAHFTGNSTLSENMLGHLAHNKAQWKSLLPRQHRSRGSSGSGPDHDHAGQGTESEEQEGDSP
T1 sequence (Q01064 whole entry, the tested form may be a part): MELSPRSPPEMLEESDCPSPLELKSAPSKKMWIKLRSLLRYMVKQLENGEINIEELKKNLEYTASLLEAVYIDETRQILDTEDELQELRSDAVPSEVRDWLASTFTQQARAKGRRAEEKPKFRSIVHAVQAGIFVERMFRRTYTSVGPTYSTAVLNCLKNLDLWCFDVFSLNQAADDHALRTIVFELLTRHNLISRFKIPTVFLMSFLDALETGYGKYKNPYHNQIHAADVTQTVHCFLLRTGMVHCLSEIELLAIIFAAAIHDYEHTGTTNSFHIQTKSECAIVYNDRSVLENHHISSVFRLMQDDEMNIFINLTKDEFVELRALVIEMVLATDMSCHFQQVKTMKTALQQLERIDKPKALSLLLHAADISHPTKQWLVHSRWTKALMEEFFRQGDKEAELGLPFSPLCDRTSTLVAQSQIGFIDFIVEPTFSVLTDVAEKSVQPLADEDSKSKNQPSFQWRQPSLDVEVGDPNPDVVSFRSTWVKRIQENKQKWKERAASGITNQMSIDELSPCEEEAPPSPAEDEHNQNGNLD
T5 sequence (Q14432 whole entry): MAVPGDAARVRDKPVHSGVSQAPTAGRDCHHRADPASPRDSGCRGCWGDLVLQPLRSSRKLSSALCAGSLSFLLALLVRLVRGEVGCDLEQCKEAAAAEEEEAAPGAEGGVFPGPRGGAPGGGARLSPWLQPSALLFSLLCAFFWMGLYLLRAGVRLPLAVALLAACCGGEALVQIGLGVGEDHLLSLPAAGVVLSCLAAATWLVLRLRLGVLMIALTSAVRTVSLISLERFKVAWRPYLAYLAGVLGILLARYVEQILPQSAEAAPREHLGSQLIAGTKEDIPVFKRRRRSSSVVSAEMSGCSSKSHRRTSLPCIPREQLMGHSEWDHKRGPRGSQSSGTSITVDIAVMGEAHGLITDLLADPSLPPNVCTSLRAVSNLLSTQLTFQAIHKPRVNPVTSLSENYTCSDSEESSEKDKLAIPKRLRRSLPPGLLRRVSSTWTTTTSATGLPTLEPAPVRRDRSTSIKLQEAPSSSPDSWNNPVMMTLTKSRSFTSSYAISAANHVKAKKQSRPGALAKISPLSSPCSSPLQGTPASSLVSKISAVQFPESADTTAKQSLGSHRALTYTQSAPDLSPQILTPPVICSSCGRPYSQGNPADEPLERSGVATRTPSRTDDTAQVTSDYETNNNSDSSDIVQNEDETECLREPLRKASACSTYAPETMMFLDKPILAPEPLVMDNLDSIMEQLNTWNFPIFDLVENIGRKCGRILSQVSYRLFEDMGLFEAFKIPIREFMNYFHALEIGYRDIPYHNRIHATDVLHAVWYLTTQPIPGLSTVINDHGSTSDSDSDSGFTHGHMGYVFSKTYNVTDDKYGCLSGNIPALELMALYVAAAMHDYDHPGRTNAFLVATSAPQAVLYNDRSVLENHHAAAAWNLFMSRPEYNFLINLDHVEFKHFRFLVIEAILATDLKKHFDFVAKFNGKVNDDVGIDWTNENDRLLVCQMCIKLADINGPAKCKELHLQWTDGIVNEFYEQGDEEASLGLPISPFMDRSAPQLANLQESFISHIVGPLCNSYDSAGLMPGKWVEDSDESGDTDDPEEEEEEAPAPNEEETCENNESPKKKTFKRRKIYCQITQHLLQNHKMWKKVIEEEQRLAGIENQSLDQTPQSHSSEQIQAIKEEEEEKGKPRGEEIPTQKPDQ
T3 sequence (Q14123 whole entry): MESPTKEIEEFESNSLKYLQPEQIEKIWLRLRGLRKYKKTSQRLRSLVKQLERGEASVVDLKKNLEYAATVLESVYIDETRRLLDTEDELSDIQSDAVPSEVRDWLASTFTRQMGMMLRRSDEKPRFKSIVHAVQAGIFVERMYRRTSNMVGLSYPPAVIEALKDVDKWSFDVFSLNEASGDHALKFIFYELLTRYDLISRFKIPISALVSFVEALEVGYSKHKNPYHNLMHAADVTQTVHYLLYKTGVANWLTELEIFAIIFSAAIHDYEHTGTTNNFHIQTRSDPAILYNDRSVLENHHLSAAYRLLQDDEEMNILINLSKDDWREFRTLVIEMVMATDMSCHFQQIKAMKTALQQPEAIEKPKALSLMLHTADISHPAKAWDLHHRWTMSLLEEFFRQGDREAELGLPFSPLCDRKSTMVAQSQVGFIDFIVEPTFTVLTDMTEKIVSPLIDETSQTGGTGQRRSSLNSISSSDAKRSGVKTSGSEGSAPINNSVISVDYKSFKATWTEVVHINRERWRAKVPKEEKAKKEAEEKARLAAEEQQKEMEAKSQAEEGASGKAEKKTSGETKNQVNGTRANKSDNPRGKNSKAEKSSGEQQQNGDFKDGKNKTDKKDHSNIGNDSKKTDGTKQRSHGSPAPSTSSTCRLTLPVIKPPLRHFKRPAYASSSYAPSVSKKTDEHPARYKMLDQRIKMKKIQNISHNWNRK

Q: With `COc1ccc(OC)c(-c2nnc3n2N=C(c2ccc(OC(F)F)c(OCC4CC4)c2)CS3)c1` as the compound, how does the microsomal CLint [1] read?
A: > 300 µL/min/mg

Q: What about the half-life [2] of the same compound?
A: 3 min

Q: Which IC50 [3] does the source give for `COc1ccc(C2=Nn3c(nnc3-c3ccccc3Cl)SC2)cc1OC1CCCC1` here?
A: 26 nM

Q: With `COc1ccc(C2=Nn3c(nnc3-c3ccccc3Cl)SC2)cc1OCC1CC1` as the compound, how does the IC50 [3] read?
A: 21 nM

Q: Which IC50 [3] does the source give for `Fc1ccccc1-c1nnc2n1N=C(c1ccc(OC(F)F)c(OCC3CC3)c1)CS2` here?
A: 53 nM

Q: For `COc1ccc(C2=Nn3c(nnc3-c3ccccc3OC)SC2)cc1OC1CCOC1` (stereo not given), which IC50 [3] is on record?
A: 20 nM

Q: For `COc1ccc(C2CNC(=O)C2)cc1OC1CCCC1` (stereo not given) [ROLIPRAM], which IC50 [4] is on record?
A: Not Active

Q: What about the inhibition [5] of the same compound?
A: inactive

Q: And the IC50 [6]?
A: Not Active

Q: And the inhibition [7]?
A: Active

Q: What about the IC50 [8] of the same compound?
A: Not Active

Q: And the IC50 [9]?
A: Not Active

Q: And the IC50 [10]?
A: Not Active

Q: Which IC50 [3] does the source give for `COc1ccc(C2=Nn3c(nnc3-c3ccccc3Cl)SC2)cc1O[C@@H]1CCOC1` here?
A: 3.8 nM

Q: For `COc1ccc(C2=Nn3c(nnc3-c3ccccc3OC)SC2)cc1OCC1CC1`, which IC50 [3] is on record?
A: 35 nM

Q: Which EC50 [11] does the source give for `COc1ccc(OC)c(-c2nnc3n2N=C(c2ccc(OC)c(OC)c2)CS3)c1` here?
A: 18.7 nM

Q: What about the microsomal CLint [1] of the same compound?
A: > 300 µL/min/mg

Q: And the IC50 [12]?
A: 1700 nM

Q: What about the IC50 [13] of the same compound?
A: 720 nM

Q: What about the IC50 ([9]; read-out: IC50) of the same compound?
A: 823 nM

Q: And the half-life [2]?
A: 3 min

Q: Which microsomal CLint [1] does the source give for `COc1ccc(OC)c(-c2nnc3ccc(-c4ccc(OC)c(O[C@H]5CCOC5)c4)nn23)c1` here?
A: > 300 µL/min/mg

Q: What about the half-life [2] of the same compound?
A: 3 min

Q: With `COc1ccc(OC)c(-c2nnc3n2N=C(c2ccc(OC)c(OC4CCCC4)c2)CS3)c1` as the compound, how does the microsomal CLint [1] read?
A: > 300 µL/min/mg

Q: And the half-life [2]?
A: 3 min

Q: Which IC50 [3] does the source give for `COc1ccc(C2=Nn3c(nnc3-c3ccccc3F)SC2)cc1OC1CCCC1` here?
A: 33 nM

Q: With `COc1ccc(OC)c(-c2nnc3n2N=C(c2ccc(OC)c(OCC4CC4)c2)CS3)c1` as the compound, how does the microsomal CLint [1] read?
A: > 300 µL/min/mg

Q: And the half-life [2]?
A: 3 min

Q: Which IC50 [3] does the source give for `COc1ccc(C2=Nn3c(nnc3-c3ccccc3F)SC2)cc1O[C@@H]1CCOC1` here?
A: 8.6 nM

Q: For `COc1ccc(C2=Nn3c(nnc3-c3ccccc3Cl)SC2)cc1OC1CCOC1` (stereo not given), which IC50 [3] is on record?
A: 9.8 nM

Q: For `COc1ccc(OC)c(-c2nnc3n2N=C(c2ccc(OC)c(OC4CCOC4)c2)CS3)c1` (racemic), which microsomal CLint [1] is on record?
A: > 300 µL/min/mg

Q: What about the half-life [2] of the same compound?
A: 3 min

Q: Which IC50 [3] does the source give for `COc1ccc(C2=Nn3c(nnc3-c3ccccc3OC)SC2)cc1OC1CCCC1` here?
A: 32 nM

Q: With `COc1ccc(OC)c(-c2nnc3ccc(-c4ccc(OC)c(O[C@@H]5CCOC5)c4)nn23)c1` as the compound, how does the inhibition [14] read?
A: 32%

Q: What about the inhibition [15] of the same compound?
A: 59%

Q: And the inhibition [16]?
A: 74%

Q: What about the inhibition [17] of the same compound?
A: 51%

Q: What about the EC50 [11] of the same compound?
A: 34.2 nM

Q: What about the microsomal CLint [1] of the same compound?
A: > 300 µL/min/mg

Q: What about the inhibition [18] of the same compound?
A: Active

Q: And the inhibition [19]?
A: Active

Q: And the inhibition [20]?
A: 35%

Q: And the IC50 [21]?
A: 0.6 nM

Q: And the inhibition [22]?
A: 54%

Q: What about the inhibition [23] of the same compound?
A: 54%

Q: What about the inhibition [24] of the same compound?
A: 56%

Q: What about the half-life [2] of the same compound?
A: 3 min

Q: Which results are given for `COc1ccc(OC)c(-c2nnc3n2N=C(c2ccc(OC)c(O[C@@H]4CCOC4)c2)CS3)c1`?
A: inhibition [14]: 36%; inhibition [15]: 48%; inhibition [16]: 49%; inhibition [17]: 58%; inhibition [25]: 25%; EC50 [11]: 2.3 nM; microsomal CLint [1]: > 300 µL/min/mg; inhibition [18]: Active; inhibition [19]: Active; inhibition [20]: 43%; inhibition [22]: 56%; inhibition [23]: 68%; inhibition [24]: 52%; half-life [2]: 3 min

Q: For `COc1ccc(C2=Nn3c(nnc3-c3ccccc3F)SC2)cc1OC1CCOC1` (stereo not given), which IC50 [3] is on record?
A: 11 nM

Q: With `COc1ccccc1-c1nnc2n1N=C(c1ccc(OC(F)F)c(OCC3CC3)c1)CS2` as the compound, how does the IC50 [3] read?
A: 35 nM

Q: With `COc1ccc(C2=Nn3c(nnc3-c3ccccc3OC)SC2)cc1O[C@@H]1CCOC1` as the compound, how does the IC50 [3] read?
A: 11 nM

Q: Which IC50 [3] does the source give for `FC(F)Oc1ccc(C2=Nn3c(nnc3-c3ccccc3Cl)SC2)cc1OCC1CC1` here?
A: 37 nM

— ChEMBL document CHEMBL1151934, “Exploration and optimization of substituted triazolothiadiazines and triazolopyridazines as PDE4 inhibitors” (Bioorg Med Chem Lett, 2009)
